{"source": "ChEMBL document CHEMBL4334504", "about": "(J Med Chem, 2019)", "key": {"[1]": {"tested_on": "Clostridioides difficile", "test": "Antibacterial activity against Clostridium difficile VPI 10463 ATCC 43255 assessed as bacterial growth inhibition incubated for 48 hrs under anaerobic condition by CLSI protocol based assay", "assay_type": "functional", "details": "ATCC 43255 VPI 10463, 48 h", "in_short": "(§1)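 Broth microdilution following CLSI guidance. Strains pre-grown anaerobically on BHIS agar (BHI plus yeast extract, vitamin K1, hemin) at 37 °C for 48 h. ~10^5 CFU/mL in BHIS broth added to serial compound dilutions. Incubated anaerobically at 37 °C for 48 h. MIC is the lowest concentration showing visible growth inhibition.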"}, "[2]": {"tested_on": "Clostridioides difficile", "test": "Antibacterial activity against Clostridium difficile 4118 ATCC BAA 1870 assessed as bacterial growth inhibition incubated for 48 hrs under anaerobic condition by CLSI protocol-based assay", "assay_type": "functional", "details": "4118 ATCC BAA 1870, 48 h", "in_short": "as §1"}, "[3]": {"test": "Effect on growth of Lactobacillus crispatus JV-V01 HM 103 measured after 48 hrs in 5% CO2 by CLSI method", "details": "lactobacillus crispatus jv-v01, 48 h"}, "[4]": {"test": "Effect on growth of Lactobacillus gasseri EX336960VC03 HM 400 measured after 48 hrs in 5% CO2 by CLSI method", "details": "lactobacillus gasseri ex336960vc03, 48 h"}, "[5]": {"tested_on": "Enterobacter cloacae", "test": "Effect on growth of Enterobacter cloacae ATCC BAA 1143 assessed as bacterial growth inhibition measured after 16 to 18 hrs grown in tryptic soy medium by CLSI method", "assay_type": "organism-based", "details": "in vivo", "in_short": "(§2)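 CLSI microdilution. Colonies from TSA (16-20 h, 37 °C) suspended in PBS to 0.5 McFarland, then diluted in TSB to ~10^5 CFU/mL. Incubated with serial compound dilutions for 16-20 h at 37 °C. MIC is the lowest concentration inhibiting growth.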"}, "[6]": {"tested_on": "Lacticaseibacillus paracasei", "test": "Effect on growth of Lactobacillus casei ATCC 334 measured after 48 hrs in 5% CO2 by CLSI method"}, "[7]": {"tested_on": "Bifidobacterium bifidum", "test": "Effect on growth of Bifidobacterium bifidum 212A ATCC 11863 measured after 48 hrs in anerobic conditions by CLSI method", "assay_type": "organism-based", "details": "in vivo"}, "[8]": {"tested_on": "Escherichia coli", "test": "Effect on growth of Escherichia coli ATCC 25922 assessed as bacterial growth inhibition measured after 16 to 18 hrs by CLSI method", "assay_type": "organism-based", "details": "in vivo", "in_short": "as §2"}}, "data": [{"smiles": "CCCc1nc2c([N+](=O)[O-])csc2c(=O)[nH]1", "values": [{"measurement": "MIC", "setting": "[1]", "result": 67, "unit": "µM"}, {"measurement": "MIC", "setting": "[2]", "result": 67, "unit": "µM"}]}, {"smiles": "Cc1nc(Nc2ccccc2)c2scc([N+](=O)[O-])c2n1", "values": [{"measurement": "MIC", "setting": "[1]", "result": 14, "unit": "µM"}, {"measurement": "MIC", "setting": "[2]", "result": 28, "unit": "µM"}]}, {"smiles": "O=[N+]([O-])c1csc2c(N3CCOCC3)nc(/C=C/c3ccc(F)cc3)nc12", "values": [{"measurement": "MIC", "setting": "[1]", "result": 166, "unit": "µM"}, {"measurement": "MIC", "setting": "[2]", "result": 166, "unit": "µM"}]}, {"smiles": "Cc1nc2c([N+](=O)[O-])csc2c(=O)n1CCc1ccccc1", "values": [{"measurement": "MIC", "setting": "[1]", "result": 13, "unit": "µM"}, {"measurement": "MIC", "setting": "[2]", "result": 13, "unit": "µM"}]}, {"smiles": "CN[C@H](CC(C)C)C(=O)N[C@H]1C(=O)N[C@@H](CC(N)=O)C(=O)N[C@H]2C(=O)N[C@H]3C(=O)N[C@H](C(=O)N[C@H](C(=O)O)c4cc(O)cc(O)c4-c4cc3ccc4O)[C@H](O)c3ccc(c(Cl)c3)Oc3cc2cc(c3O[C@@H]2O[C@H](CO)[C@@H](O)[C@H](O)[C@H]2O[C@H]2C[C@](C)(N)[C@H](O)[C@H](C)O2)Oc2ccc(cc2Cl)[C@H]1O", "note": "[VANCOMYCIN]", "values": [{"measurement": "MIC", "setting": "[3]", "result": "<= 1 uM"}, {"measurement": "MIC", "setting": "[1]", "result": 0.3, "unit": "µM"}, {"measurement": "MIC", "setting": "[2]", "result": 0.7, "unit": "µM"}, {"measurement": "MIC", "setting": "[4]", "result": "<= 1 uM"}]}, {"smiles": "O=c1[nH]cnc2ccc([N+](=O)[O-])cc12", "values": [{"measurement": "MIC", "setting": "[3]", "result": "> 700", "unit": "µM"}, {"measurement": "MIC", "setting": "[1]", "result": 335, "unit": "µM"}, {"measurement": "MIC", "setting": "[2]", "result": 335, "unit": "µM"}, {"measurement": "MIC", "setting": "[5]", "result": "> 700", "unit": "µM"}, {"measurement": "MIC", "setting": "[6]", "result": "> 700", "unit": "µM"}, {"measurement": "MIC", "setting": "[7]", "result": "> 700", "unit": "µM"}, {"measurement": "MIC", "setting": "[4]", "result": "> 700", "unit": "µM"}, {"measurement": "MIC", "setting": "[8]", "result": "> 700", "unit": "µM"}]}, {"smiles": "N#Cc1ccc(/C=C/c2nc3c([N+](=O)[O-])csc3c(=O)[nH]2)cc1", "values": [{"measurement": "MIC", "setting": "[1]", "result": "> 197", "unit": "µM"}, {"measurement": "MIC", "setting": "[2]", "result": "> 197", "unit": "µM"}]}, {"smiles": "C#Cc1ccc(/C=C/c2nc3c([N+](=O)[O-])csc3c(=O)[nH]2)cc1", "values": [{"measurement": "MIC", "setting": "[1]", "result": 12, "unit": "µM"}, {"measurement": "MIC", "setting": "[2]", "result": 6, "unit": "µM"}]}, {"smiles": "O=c1c2scc([N+](=O)[O-])c2nc(/C=C/c2ccc(F)cc2)n1Cc1ccccc1", "values": [{"measurement": "MIC", "setting": "[1]", "result": 157, "unit": "µM"}, {"measurement": "MIC", "setting": "[2]", "result": 157, "unit": "µM"}]}, {"smiles": "Cc1nc2c([N+](=O)[O-])csc2c(=O)n1Cc1cccc([N+](=O)[O-])c1", "values": [{"measurement": "MIC", "setting": "[1]", "result": 23, "unit": "µM"}, {"measurement": "MIC", "setting": "[2]", "result": 23, "unit": "µM"}]}, {"smiles": "Cc1nc2ncccc2c(=O)[nH]1", "values": [{"measurement": "MIC", "setting": "[1]", "result": "> 794", "unit": "µM"}, {"measurement": "MIC", "setting": "[2]", "result": "> 794", "unit": "µM"}]}, {"smiles": "Cc1nc2ccsc2c(=O)[nH]1", "values": [{"measurement": "MIC", "setting": "[1]", "result": 385, "unit": "µM"}, {"measurement": "MIC", "setting": "[2]", "result": "> 770", "unit": "µM"}]}, {"smiles": "O=C(O)c1ccc(/C=C/c2nc3c([N+](=O)[O-])csc3c(=O)[nH]2)o1", "values": [{"measurement": "MIC", "setting": "[1]", "result": "> 384", "unit": "µM"}, {"measurement": "MIC", "setting": "[2]", "result": "> 384", "unit": "µM"}]}, {"smiles": "Cc1nc2c([N+](=O)[O-])csc2c(=O)n1-c1cccc(C(=O)O)c1", "values": [{"measurement": "MIC", "setting": "[1]", "result": 193, "unit": "µM"}, {"measurement": "MIC", "setting": "[2]", "result": "> 386", "unit": "µM"}]}, {"smiles": "O=c1[nH]c(/C=C/c2ccc(O)cc2)nc2c([N+](=O)[O-])csc12", "values": [{"measurement": "MIC", "setting": "[1]", "result": 13, "unit": "µM"}, {"measurement": "MIC", "setting": "[2]", "result": 26, "unit": "µM"}]}, {"smiles": "Cc1nc2c(C)csc2c(=O)[nH]1", "values": [{"measurement": "MIC", "setting": "[1]", "result": "> 710", "unit": "µM"}, {"measurement": "MIC", "setting": "[2]", "result": "> 710", "unit": "µM"}]}, {"smiles": "Cc1ncc([N+](=O)[O-])n1CCO", "note": "[METRONIDAZOLE]", "values": [{"measurement": "MIC", "setting": "[3]", "result": "> 1496", "unit": "µM"}, {"measurement": "MIC", "setting": "[1]", "result": 1.5, "unit": "µM"}, {"measurement": "MIC", "setting": "[2]", "result": 0.7, "unit": "µM"}, {"measurement": "MIC", "setting": "[6]", "result": 47, "unit": "µM"}, {"measurement": "MIC", "setting": "[7]", "result": "> 1496", "unit": "µM"}, {"measurement": "MIC", "setting": "[4]", "result": "> 1496", "unit": "µM"}]}, {"smiles": "O=c1[nH]c(/C=C/c2cccc(F)c2)nc2c([N+](=O)[O-])csc12", "values": [{"measurement": "MIC", "setting": "[1]", "result": 13, "unit": "µM"}, {"measurement": "MIC", "setting": "[2]", "result": 13, "unit": "µM"}]}, {"smiles": "Cc1nc2c([N+](=O)[O-])csc2c(=O)n1CC(=O)Nc1ccccc1", "values": [{"measurement": "MIC", "setting": "[1]", "result": 23, "unit": "µM"}, {"measurement": "MIC", "setting": "[2]", "result": 46, "unit": "µM"}]}, {"smiles": "O=c1[nH]c(/C=C/c2ccccc2)nc2c([N+](=O)[O-])csc12", "values": [{"measurement": "MIC", "setting": "[1]", "result": 52, "unit": "µM"}, {"measurement": "MIC", "setting": "[2]", "result": 13, "unit": "µM"}]}, {"smiles": "Cc1nc2c([N+](=O)[O-])csc2c(=O)n1CC(=O)N1CCN(C)CC1", "values": [{"measurement": "MIC", "setting": "[1]", "result": 91, "unit": "µM"}, {"measurement": "MIC", "setting": "[2]", "result": 91, "unit": "µM"}]}, {"smiles": "Cc1nc2c([N+](=O)[O-])csc2c(=O)n1Cc1ccccc1[N+](=O)[O-]", "values": [{"measurement": "MIC", "setting": "[1]", "result": 23, "unit": "µM"}, {"measurement": "MIC", "setting": "[2]", "result": 23, "unit": "µM"}]}, {"smiles": "COc1ccc(Cn2c(C)nc3c([N+](=O)[O-])csc3c2=O)cc1", "values": [{"measurement": "MIC", "setting": "[1]", "result": 24, "unit": "µM"}, {"measurement": "MIC", "setting": "[2]", "result": 24, "unit": "µM"}]}, {"smiles": "Cc1nc2c([N+](=O)[O-])coc2c(=O)[nH]1", "values": [{"measurement": "MIC", "setting": "[3]", "result": "> 700", "unit": "µM"}, {"measurement": "MIC", "setting": "[1]", "result": 41, "unit": "µM"}, {"measurement": "MIC", "setting": "[2]", "result": 41, "unit": "µM"}, {"measurement": "MIC", "setting": "[5]", "result": "> 700", "unit": "µM"}, {"measurement": "MIC", "setting": "[6]", "result": "> 700", "unit": "µM"}, {"measurement": "MIC", "setting": "[7]", "result": "> 700", "unit": "µM"}, {"measurement": "MIC", "setting": "[4]", "result": "> 700", "unit": "µM"}, {"measurement": "MIC", "setting": "[8]", "result": "> 700", "unit": "µM"}]}, {"smiles": "O=c1[nH]c(-c2ccccc2)nc2ccsc12", "values": [{"measurement": "MIC", "setting": "[1]", "result": "> 560", "unit": "µM"}, {"measurement": "MIC", "setting": "[2]", "result": "> 560", "unit": "µM"}]}, {"smiles": "Cc1nc2c([N+](=O)[O-])csc2c(=O)n1CC(=O)N1CCOCC1", "values": [{"measurement": "MIC", "setting": "[1]", "result": 94, "unit": "µM"}, {"measurement": "MIC", "setting": "[2]", "result": 47, "unit": "µM"}]}, {"smiles": "O=c1[nH]c(/C=C/c2ccc([N+](=O)[O-])cc2)nc2c([N+](=O)[O-])csc12", "values": [{"measurement": "MIC", "setting": "[1]", "result": 12, "unit": "µM"}, {"measurement": "MIC", "setting": "[2]", "result": 24, "unit": "µM"}]}, {"smiles": "O=c1[nH]cnc2c([N+](=O)[O-])csc12", "values": [{"measurement": "MIC", "setting": "[1]", "result": 10, "unit": "µM"}, {"measurement": "MIC", "setting": "[2]", "result": 20, "unit": "µM"}]}]}
